This sample holds only a part of the variants without activity.
B1: tRNA (parent)
chain: GUUCCGUUGGCGUAAUGGUAACGCGUCUCCCUCCUAAGGAGAAGACUGCGGGUUCGAGUCCCGUACGGAACG

Variants of: B1
Assay: yeast fitness relative to wild type (ratio to wild type); higher = fitter; tRNA-Arg(CCU), competitive growth, 37 C, YPD
How it was run: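 Variants of the tRNA-Arg(CCU) gene were chemically synthesised with a 3% per-site mutation rate across 69 sites and placed at the native genomic locus in Saccharomyces cerevisiae. Six parallel replicates of the pooled strains were competed in YPD at 37°C for 24 hours, and gene amplicons from the start and end populations were read by 100-nucleotide paired-end sequencing. Darwinian fitness relative to wild type was derived from changes in genotype frequencies. Genotypes required ≥ 100 starting reads, and estimates < 0.5 were set to 0.5.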

Variant | yeast fitness
A43G C55A | 0.599
A43G C55U | 0.711
A43G C61A G67A | ≤ 0.5
G44A C66G | 0.641
A43C A65U | 0.753
A43C A65G | 0.95
A43U C46G U54A G63A | 0.726
A43G A45G C55U | ≤ 0.5
A42G A45U | 0.952
A42G A45G | 0.786
A43U G48C C60A U64A | ≤ 0.5
G44A G56A U59A | 0.575
A43G U64G | 0.64
A42C U47A G63C A69C | 0.578
G44A C46U G58A | 0.687
G44C G52A | 0.833
A43G U47A C49A | 0.531
A42G C55U A65C | 0.535
A42C U47C U54A G67C A69U | ≤ 0.5
A42G C49U U59C C61U | ≤ 0.5
A43U C60G C61U | ≤ 0.5
A43C C49G C61A | 0.702
A42G A43G C46G G56C | 0.57
A43G G63U U64A | 0.567

Variant | yeast fitness
A42U G48A A65U | 0.706
A42G C49U G51A | 0.535
G44A C46U C62U | 0.723
A43G C61U | 0.887
A43C C61A | 0.776
A43C C61U | 0.956
A42C G52C A69C | 0.607
A43C A57U | 0.678
G44A C49U C62A G67C | ≤ 0.5
A43U G48A U64C | 0.751
A43U C61G | 0.716
A43U C61U | 0.969
A42U A57G G58A A70U | ≤ 0.5
A43G A70G | 0.977
A43G A70C | 1.02
A43G A70U | 1.01
A43U C49G C61U | ≤ 0.5
A43U C62G | 0.805
A43U C62U | 1.01
A43G U47C C62U | 0.644
A43U U59A | 0.807
A43C U54C | 0.876
A42G U59C C61U | 0.502
A42U C49U G50A | 0.651

Variant | yeast fitness
A42G G67U | 0.633
A42G U47A | 0.785
A43U C60U G67C | 0.636
A43C G67U | 0.849
A43U C62G C66A A69C | 0.67
A42U G68A | 0.927
G44C G50A A69U | 0.63
A43G A45U G63A | 0.613
A43G A45C C46U | 0.578
A43C C49G | 0.639
A43C C49A | 0.631
A43U G48C U54C C60A U64A | ≤ 0.5
A43U G56A A70U | 0.948
A43U G51A C55U | ≤ 0.5
A42G A43C | 1.17
A42G A43U | 1.03
A42U C62U | 0.991
A42U C62G | 0.596
A43C U59C | 0.828
A42G G58A | 0.879
A42C U64G | 0.596
G44C C55U | 0.731
G44A A69U | 1.06
A42G G51A | 0.822

Variant | yeast fitness
A42G G51C | ≤ 0.5
A43U G63A | 0.895
A42G C61A G63C | ≤ 0.5
A43U A57C G58A | ≤ 0.5
A43G A45U C46U | 0.604
A43G A57C A65U | 0.511
G44A C55G | 0.558
A43C G52A A70U | ≤ 0.5
A42U C62A A70C | 0.581
A42U G52A C62U | 0.754
A43C A45G A69C | 0.643
A43U G48A | 1.01
A43U G48U | 0.77
A42U G51A C60G G63A | ≤ 0.5
A42G A45U U64C A70C | ≤ 0.5
A43U G48C C55U | ≤ 0.5
G44C U54A C61A | 0.561
G44A A65C | 1.05
G44A A65U | 0.816
A43G G56A | 0.86
A43C C46U G56C | 0.506
G44C G50C U54G C61G | 0.568
A43G U47A U53A | ≤ 0.5
A42U G63A G68C | 0.544

Variant | yeast fitness
A43G C49U C60A C62A | ≤ 0.5
A42G C49U A65U | ≤ 0.5
A43C G68C | 0.72
A42U C61U C62U | 0.612
G44C G63C G68A | ≤ 0.5
A42U C49G C55A | ≤ 0.5
A42C U53A U54A | ≤ 0.5
G44C C61A C66U | 0.824
A43U U47G U53G A69U | ≤ 0.5
A42U G51C | 0.567
A43U A70U | 1.06
G44C C60G A65G | 0.617
A42G C61A C66A | ≤ 0.5
G44A C61G | 0.597
A42U G58C | 0.924
A42U G58A | 0.939
A43G A45C G51A | ≤ 0.5
A42G C66A | 0.599
G44C C66U A70C | 0.88
A43C G52A C55U C60A | ≤ 0.5
A43U A65G C66U | 0.794
A43U U64C | 1.02
G44C A57U | 0.554
A43U C46G U54A | 0.538

Variant | yeast fitness
G44C G52A A69G | ≤ 0.5
G44C C60A C66U | ≤ 0.5
A42C G63C | 0.681
G44C A65G A70C | 0.682
A43U G48A C61G A70C | ≤ 0.5
G44A U54C | 0.723
A43U C49A | 0.756
A43U C49U | 1.09
A42G C60U A69G A70U | ≤ 0.5
A43U C60G A70C | 0.599
A43G C46G G56C | ≤ 0.5
A43G C60A C66G | ≤ 0.5
G44C G56A A57G | 0.543
G44C G58C C66U | 0.653
A42G C49G U54C G63C A70U | 0.547
A42U G50A A65C | ≤ 0.5
A42G U54A U59A | 0.541
G44A C60G | 0.667
A42U C55U | 0.709
A43G C61U A65U | 0.567
A42G C46U | 0.974
A42U G48C C61A | 0.643
A42U C61G A65U | ≤ 0.5
A42C U59A | 0.764

Variant | yeast fitness
A42C U59G | 0.752
A43C G44A | 1.01
A43G G51C U54A A57C | ≤ 0.5
G44A A57G G58A | 0.695
A43U U53C | 0.854
A43U U53A | 0.666
G44A U64G | 0.694
G44A G56C C62U | 0.695
G44A C46G | 0.928
G44A C46A | 0.835
G44C A45U U53C | 0.605
A43C A45G | 1.02
A43C A45U | 0.973
A42U C49U G51A | 0.665
G44C | 0.985
G44A | 0.982
A42U A65G C66G G68A | 0.551
A43U A45G C55G | ≤ 0.5
A43G C55U C61U | 0.543
G44A G58C | 0.911
G44A G58A | 0.955
A42U G52A | 0.808
A43C G52A | 0.887

From the RNAGym collection of RNA variant scans (doi:10.1126/science.aae0568)
